Reference: ChEMBL document CHEMBL4219021, “Discovery of a Small-Molecule Degrader of Bromodomain and Extra-Terminal (BET) Proteins with Picomolar Cellular Potencies and Capable of Achieving Tumor Regression” (J Med Chem, 2018)
Activity calls are given as the source filed them. The rule behind the calls is not given here.

Legend:
[1] = target: T1, Protein cereblon/Bromodomain-containing protein 3/Cullin-4A (Homo sapiens) (UniProt Q15059+Q96SW2+Q13619); assay: Induction of cereblon/cullin 4A-mediated BRD3 degradation in human RS4:11 cells after 3 hrs by Western blot method; format: cell-based
T1 sequence (Q13619 whole entry, looked up): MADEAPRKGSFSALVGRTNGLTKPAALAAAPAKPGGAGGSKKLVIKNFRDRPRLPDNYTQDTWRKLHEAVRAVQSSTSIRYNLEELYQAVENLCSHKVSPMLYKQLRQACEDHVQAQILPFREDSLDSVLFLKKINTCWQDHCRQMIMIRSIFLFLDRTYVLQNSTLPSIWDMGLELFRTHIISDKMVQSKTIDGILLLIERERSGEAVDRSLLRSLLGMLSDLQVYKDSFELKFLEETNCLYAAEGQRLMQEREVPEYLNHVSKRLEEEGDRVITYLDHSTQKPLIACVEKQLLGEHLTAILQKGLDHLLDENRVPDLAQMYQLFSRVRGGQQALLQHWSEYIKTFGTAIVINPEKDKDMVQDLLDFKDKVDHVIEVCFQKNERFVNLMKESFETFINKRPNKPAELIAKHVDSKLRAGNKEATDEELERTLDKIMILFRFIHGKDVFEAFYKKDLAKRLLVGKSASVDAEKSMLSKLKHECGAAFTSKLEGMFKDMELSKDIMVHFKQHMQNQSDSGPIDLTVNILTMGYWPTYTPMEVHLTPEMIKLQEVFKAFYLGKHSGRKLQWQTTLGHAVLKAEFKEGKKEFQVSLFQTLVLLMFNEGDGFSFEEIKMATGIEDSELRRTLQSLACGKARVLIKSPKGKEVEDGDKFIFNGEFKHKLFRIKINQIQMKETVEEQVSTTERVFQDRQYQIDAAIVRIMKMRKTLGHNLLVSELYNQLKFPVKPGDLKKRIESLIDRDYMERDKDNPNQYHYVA
T1 sequence (Q15059 whole entry, looked up): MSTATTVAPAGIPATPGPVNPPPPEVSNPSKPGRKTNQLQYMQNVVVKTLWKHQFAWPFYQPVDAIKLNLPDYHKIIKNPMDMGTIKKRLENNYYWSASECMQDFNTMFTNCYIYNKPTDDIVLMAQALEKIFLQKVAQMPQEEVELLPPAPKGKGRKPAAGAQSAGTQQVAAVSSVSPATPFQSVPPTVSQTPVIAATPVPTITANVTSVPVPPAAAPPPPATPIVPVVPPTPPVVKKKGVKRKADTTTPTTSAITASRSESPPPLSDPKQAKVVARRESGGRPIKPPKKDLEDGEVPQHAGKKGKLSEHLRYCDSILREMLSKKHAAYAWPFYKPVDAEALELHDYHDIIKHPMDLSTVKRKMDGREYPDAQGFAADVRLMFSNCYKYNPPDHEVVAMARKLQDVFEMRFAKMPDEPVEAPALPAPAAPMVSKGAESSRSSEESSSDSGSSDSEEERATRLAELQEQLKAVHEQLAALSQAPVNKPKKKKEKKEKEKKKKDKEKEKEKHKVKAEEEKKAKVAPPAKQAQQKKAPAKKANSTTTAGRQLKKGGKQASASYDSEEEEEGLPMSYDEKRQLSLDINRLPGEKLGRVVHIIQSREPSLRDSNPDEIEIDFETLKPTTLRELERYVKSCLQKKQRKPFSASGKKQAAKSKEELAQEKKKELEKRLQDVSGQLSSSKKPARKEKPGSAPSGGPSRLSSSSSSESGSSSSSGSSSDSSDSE
T1 sequence (Q96SW2 whole entry, looked up): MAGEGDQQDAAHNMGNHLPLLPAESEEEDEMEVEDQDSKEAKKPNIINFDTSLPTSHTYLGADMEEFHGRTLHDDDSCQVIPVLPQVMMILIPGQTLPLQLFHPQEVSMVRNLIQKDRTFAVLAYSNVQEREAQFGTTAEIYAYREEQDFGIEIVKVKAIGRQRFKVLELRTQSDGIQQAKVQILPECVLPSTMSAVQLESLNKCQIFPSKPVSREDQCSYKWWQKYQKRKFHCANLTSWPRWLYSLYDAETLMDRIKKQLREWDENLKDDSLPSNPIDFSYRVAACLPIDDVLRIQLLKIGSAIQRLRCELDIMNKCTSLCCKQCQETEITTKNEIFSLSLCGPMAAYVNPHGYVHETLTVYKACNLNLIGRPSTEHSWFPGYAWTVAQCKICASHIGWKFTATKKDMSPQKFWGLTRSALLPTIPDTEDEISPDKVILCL
How it was run: (§1)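 RS4;11 cells (2 × 10⁶/well) treated for 3 h at the indicated concentrations. Lysed in RIPA with protease inhibitors and immunoblotted for BRD2, BRD3 and BRD4 with specific antibodies.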

MOLM-13 = assay: Cytotoxicity against human MOLM13 cells assessed as cell growth inhibition after 4 days by WST-8 assay; format: functional, cell-based; conditions: MOLM-13, 96 h
RS4-11 = assay: Cytotoxicity against human RS4:11 cells assessed as cell growth inhibition after 4 days by WST-8 assay; format: functional, cell-based; conditions: RS4-11, 96 h
[2] = target: T2, Protein cereblon/Bromodomain-containing protein 4/Cullin-4A (Homo sapiens) (UniProt O60885+Q96SW2+Q13619); assay: Induction of cereblon/cullin 4A-mediated BRD4 degradation in human RS4:11 cells after 3 hrs by Western blot method; format: cell-based
How it was run: (§2)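 Western blot of RS4;11 cells (2 × 10⁶ cells/well) in RPMI 1640 with 10% FBS, 37 °C, 5% CO₂, used within three months of thawing. Compound exposure was 3 h or 24 h at the indicated concentrations. Cells were lysed in RIPA with protease inhibitors, and BRD2, BRD3 and BRD4 were detected with specific antibodies, with GAPDH as loading control.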

[3] = target: T3, Protein cereblon/Bromodomain-containing protein 2/Cullin-4A (Homo sapiens) (UniProt P25440+Q96SW2+Q13619); assay: Induction of cereblon/cullin 4A-mediated BRD2 degradation in human RS4:11 cells after 3 hrs by Western blot method; format: cell-based; how it was run: as §1
T3 sequence (P25440 whole entry, looked up): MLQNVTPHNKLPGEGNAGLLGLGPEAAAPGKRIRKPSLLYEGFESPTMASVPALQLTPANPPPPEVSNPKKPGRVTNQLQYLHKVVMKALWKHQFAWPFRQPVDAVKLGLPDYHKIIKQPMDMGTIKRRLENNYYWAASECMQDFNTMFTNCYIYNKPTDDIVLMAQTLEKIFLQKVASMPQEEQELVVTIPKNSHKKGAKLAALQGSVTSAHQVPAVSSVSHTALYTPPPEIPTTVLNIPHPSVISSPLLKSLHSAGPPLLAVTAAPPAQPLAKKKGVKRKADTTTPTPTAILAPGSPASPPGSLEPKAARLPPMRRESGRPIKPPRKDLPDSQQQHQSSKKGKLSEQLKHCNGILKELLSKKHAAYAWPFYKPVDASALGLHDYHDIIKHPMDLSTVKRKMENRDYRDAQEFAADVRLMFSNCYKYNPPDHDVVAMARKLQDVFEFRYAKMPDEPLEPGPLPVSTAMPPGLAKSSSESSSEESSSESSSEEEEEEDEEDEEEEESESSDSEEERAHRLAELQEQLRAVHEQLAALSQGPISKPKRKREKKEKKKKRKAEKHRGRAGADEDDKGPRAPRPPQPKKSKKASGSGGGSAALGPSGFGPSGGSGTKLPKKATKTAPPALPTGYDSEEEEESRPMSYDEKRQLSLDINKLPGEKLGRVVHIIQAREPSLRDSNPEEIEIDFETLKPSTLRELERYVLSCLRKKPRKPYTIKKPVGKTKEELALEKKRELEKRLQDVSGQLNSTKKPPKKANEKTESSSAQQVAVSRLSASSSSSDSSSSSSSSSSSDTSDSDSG
T3 sequence (Q13619 whole entry, looked up): as the sequence (Q13619 whole entry, looked up) above
T3 sequence (Q96SW2 whole entry, looked up): as the sequence (Q96SW2 whole entry, looked up) above

[4] = target: T2, Protein cereblon/Bromodomain-containing protein 4/Cullin-4A (Homo sapiens); assay: Induction of cereblon/cullin 4A-mediated BRD4 degradation in human RS4:11 cells at 30 to 300 nM after 3 hrs by Western blot method; format: cell-based; how it was run: as §2
[5] = target: T1, Protein cereblon/Bromodomain-containing protein 3/Cullin-4A (Homo sapiens); assay: Induction of cereblon/cullin 4A-mediated BRD3 degradation in human RS4:11 cells at 30 to 300 nM after 3 hrs by Western blot method; format: cell-based; how it was run: as §2
[6] = target: T3, Protein cereblon/Bromodomain-containing protein 2/Cullin-4A (Homo sapiens); assay: Induction of cereblon/cullin 4A-mediated BRD2 degradation in human RS4:11 cells at 30 to 300 nM after 3 hrs by Western blot method; format: cell-based; how it was run: as §1
[7] = target: T3, Protein cereblon/Bromodomain-containing protein 2/Cullin-4A (Homo sapiens); assay: Induction of cereblon/cullin 4A-mediated BRD2 degradation in human MOLM13 cells after 3 hrs by Western blot method; format: cell-based
[8] = target: T1, Protein cereblon/Bromodomain-containing protein 3/Cullin-4A (Homo sapiens); assay: Induction of cereblon/cullin 4A-mediated BRD3 degradation in human MOLM13 cells after 3 hrs by Western blot method; format: cell-based
[9] = target: T2, Protein cereblon/Bromodomain-containing protein 4/Cullin-4A (Homo sapiens); assay: Induction of cereblon/cullin 4A-mediated BRD4 degradation in human MOLM13 cells after 3 hrs by Western blot method; format: cell-based
[10] = target: T1, Protein cereblon/Bromodomain-containing protein 3/Cullin-4A (Homo sapiens); assay: Induction of cereblon/cullin 4A-mediated BRD3 degradation in human RS4:11 cells at 3 to 30 nM after 3 hrs by Western blot method; format: cell-based; how it was run: as §2
[11] = target: T3, Protein cereblon/Bromodomain-containing protein 2/Cullin-4A (Homo sapiens); assay: Induction of cereblon/cullin 4A-mediated BRD2 degradation in human RS4:11 cells at 3 to 30 nM after 3 hrs by Western blot method; format: cell-based; how it was run: as §1
[12] = target: T4, Bromodomain-containing protein 4 (Homo sapiens, UniProt O60885); assay: Inhibition of FAM-labeled ZBA248 binding to recombinant N-terminal His6-tagged BRD4 bromodomain 2 (333 to 460 residues) (unknown origin) expressed in Escherichia coli Rosetta2 DE3 after 30 mins by fluorescence polarization assay
[13] = target: T5, Bromodomain-containing protein 3 (Homo sapiens, UniProt Q15059); assay: Inhibition of FAM-labeled ZBA248 binding to recombinant N-terminal His6-tagged BRD3 bromodomain 1 (24 to 144 residues) (unknown origin) expressed in Escherichia coli Rosetta2 DE3 after 30 mins by fluorescence polarization assay
T5 sequence (Q15059 whole entry, the tested form may be a part): as the sequence (Q15059 whole entry, looked up) above

[14] = target: T5, Bromodomain-containing protein 3; assay: Inhibition of FAM-labeled ZBA248 binding to recombinant N-terminal His6-tagged BRD3 bromodomain 2 (306 to 417residues) (unknown origin) expressed in Escherichia coli Rosetta2 DE3 after 30 mins by fluorescence polarization assay
[15] = target: T4, Bromodomain-containing protein 4; assay: Inhibition of FAM-labeled ZBA248 binding to recombinant N-terminal His6-tagged BRD4 bromodomain 1 (44 to 168 residues) (unknown origin) expressed in Escherichia coli Rosetta2 DE3 after 30 mins by fluorescence polarization assay
[16] = target: T6, Bromodomain-containing protein 2 (Homo sapiens, UniProt P25440); assay: Inhibition of FAM-labeled ZBA248 binding to recombinant N-terminal His6-tagged BRD2 bromodomain 2 (349 to 460 residues) (unknown origin) expressed in Escherichia coli Rosetta2 DE3 after 30 mins by fluorescence polarization assay
T6 sequence (P25440 whole entry, the tested form may be a part): as the sequence (P25440 whole entry, looked up) above

[17] = target: T6, Bromodomain-containing protein 2; assay: Inhibition of FAM-labeled ZBA248 binding to recombinant N-terminal His6-tagged BRD2 bromodomain 1 (72 to 205 residues) (unknown origin) expressed in Escherichia coli Rosetta2 DE3 after 30 mins by fluorescence polarization assay
[18] = target: T1, Protein cereblon/Bromodomain-containing protein 3/Cullin-4A (Homo sapiens); assay: Induction of cereblon/cullin 4A-mediated BRD3 degradation in human RS4:11 cells at 30 to 1000 nM after 3 hrs by Western blot method; format: cell-based; how it was run: as §2
[19] = target: T3, Protein cereblon/Bromodomain-containing protein 2/Cullin-4A (Homo sapiens); assay: Induction of cereblon/cullin 4A-mediated BRD2 degradation in human RS4:11 cells at 30 to 1000 nM after 3 hrs by Western blot method; format: cell-based; how it was run: as §1
[20] = target: T2, Protein cereblon/Bromodomain-containing protein 4/Cullin-4A (Homo sapiens); assay: Induction of cereblon/cullin 4A-mediated BRD4 degradation in human RS4:11 cells at 30 to 1000 nM after 3 hrs by Western blot method; format: cell-based; how it was run: as §2
[21] = target: T1, Protein cereblon/Bromodomain-containing protein 3/Cullin-4A (Homo sapiens); assay: Induction of cereblon/cullin 4A-mediated BRD3 degradation in human RS4:11 cells at 3 to 10 nM after 3 hrs by Western blot method; format: cell-based; how it was run: as §2
[22] = target: T2, Protein cereblon/Bromodomain-containing protein 4/Cullin-4A (Homo sapiens); assay: Induction of cereblon/cullin 4A-mediated BRD4 degradation in human RS4:11 cells at 3 to 10 nM after 3 hrs by Western blot method; format: cell-based; how it was run: as §2
[23] = target: T3, Protein cereblon/Bromodomain-containing protein 2/Cullin-4A (Homo sapiens); assay: Induction of cereblon/cullin 4A-mediated BRD2 degradation in human RS4:11 cells at 3 to 10 nM after 3 hrs by Western blot method; format: cell-based; how it was run: as §1

CCn1nc(C2CC2)cc1Nc1nc(C(=O)NCCCc2cccc3c2CN(C2CCC(=O)NC2=O)C3=O)nc2[nH]c3cc(-c4c(C)noc4C)c(OC)cc3c12 (stereo not given)
Activity [1]: Dose-dependent effect
IC50 (MOLM-13): 72.3 nM
IC50 (RS4-11): 9.6 nM
Activity [2]: Dose-dependent effect
Activity [3]: Dose-dependent effect

CCn1nc(C2CC2)cc1Nc1nc(C(=O)NCCNc2cccc3c2C(=O)N(C2CCC(=O)NC2=O)C3=O)nc2[nH]c3cc(-c4c(C)noc4C)c(OC)cc3c12 (stereo not given)
IC50 (MOLM-13): 68.7 nM
IC50 (RS4-11): 4.8 nM

CCn1nc(C2CC2)cc1Nc1nc(C(=O)NCCCCCCCOc2cccc3c2C(=O)N(C2CCC(=O)NC2=O)C3=O)nc2[nH]c3cc(-c4c(C)noc4C)c(OC)cc3c12 (stereo not given)
IC50 (MOLM-13): 3.9 nM
IC50 (RS4-11): 0.48 nM

CCn1nc(C2CC2)cc1Nc1nc(C(=O)NCCCCc2cccc3c2CN(C2CCC(=O)NC2=O)C3=O)nc2[nH]c3cc(-c4c(C)noc4C)c(OC)cc3c12 (stereo not given)
Activity [1]: Dose-dependent effect
IC50 (MOLM-13): 13.7 nM
IC50 (RS4-11): 0.98 nM
Activity [2]: Dose-dependent effect
Activity [3]: Dose-dependent effect

CCn1nc(C2CC2)cc1Nc1nc(C(=O)NCCCCCCNc2cccc3c2C(=O)N(C2CCC(=O)NC2=O)C3=O)nc2[nH]c3cc(-c4c(C)noc4C)c(OC)cc3c12 (stereo not given)
IC50 (MOLM-13): 3.7 nM
IC50 (RS4-11): 0.63 nM

Cc1sc2c(c1C)C(c1ccc(Cl)cc1)=N[C@@H](CC(=O)NCCCCNC(=O)COc1cccc3c1C(=O)N(C1CCC(=O)NC1=O)C3=O)c1nnc(C)n1-2 (stereo not given in full)
IC50 (MOLM-13): 657 nM
Activity [4]: Active
Activity [5]: Active
Activity [6]: Active

CCn1nc(C2CC2)cc1Nc1nc(C(=O)NCCCCCCc2cccc3c2C(=O)N(C2CCC(=O)NC2=O)C3=O)nc2[nH]c3cc(-c4c(C)noc4C)c(OC)cc3c12 (stereo not given)
IC50 (MOLM-13): 2.5 nM
IC50 (RS4-11): 0.17 nM

CCn1nc(C2CC2)cc1Nc1nc(C(=O)NCCCCCNc2cccc3c2C(=O)N(C2CCC(=O)NC2=O)C3=O)nc2[nH]c3cc(-c4c(C)noc4C)c(OC)cc3c12 (stereo not given)
IC50 (MOLM-13): 2.1 nM
IC50 (RS4-11): 0.14 nM
Activity [7]: Active
Activity [8]: Active
Activity [9]: Active

COc1cc2c(cc1-c1c(C)noc1C)[nH]c1nc(C(=O)NCCCCCc3cccc4c3CN(C3CCC(=O)NC3=O)C4=O)ncc12 (stereo not given)
IC50 (MOLM-13): > 1000 nM
IC50 (RS4-11): > 1000 nM

CCn1nc(C2CC2)cc1Nc1nc(C(=O)NCCCCCc2cccc3c2C(=O)N(C2CCC(=O)NC2=O)C3=O)nc2[nH]c3cc(-c4c(C)noc4C)c(OC)cc3c12 (stereo not given)
IC50 (MOLM-13): 2.1 nM
IC50 (RS4-11): 0.14 nM

Cc1sc2c(c1C)C(c1ccc(Cl)cc1)=N[C@@H](CC(=O)Nc1ccc(OCCOCCOCCOCCNc3cccc4c3C(=O)N(C3CCC(=O)NC3=O)C4=O)cc1)c1nnc(C)n1-2 (stereo not given in full)
Activity [10]: Active
Activity [11]: Active

CCn1nc(C2CC2)cc1Nc1nc(C(=O)NCCCCNC(=O)CNc2cccc3c2C(=O)N(C2CCC(=O)NC2=O)C3=O)nc2[nH]c3cc(-c4c(C)noc4C)c(OC)cc3c12 (stereo not given)
IC50 (MOLM-13): 19.9 nM
IC50 (RS4-11): 2.5 nM

CCn1nc(C2CC2)cc1Nc1nc(C(=O)NCCCCCCCNc2cccc3c2C(=O)N(C2CCC(=O)NC2=O)C3=O)nc2[nH]c3cc(-c4c(C)noc4C)c(OC)cc3c12 (stereo not given)
IC50 (MOLM-13): 1.2 nM
IC50 (RS4-11): 0.2 nM
Activity [7]: Active
Activity [8]: Active
Activity [9]: Active

CNC(=O)c1ncc2c(n1)[nH]c1cc(-c3c(C)noc3C)c(OC)cc12
IC50 [12]: 630 nM
Ki [12]: 205 nM
IC50 [13]: 294 nM
Ki [13]: 82.1 nM
IC50 [14]: 189 nM
Ki [14]: 42.4 nM
IC50 [15]: 484 nM
Ki [15]: 152 nM
IC50 [16]: 224 nM
Ki [16]: 57.3 nM
IC50 [17]: 218 nM
Ki [17]: 101 nM

CCn1nc(C2CC2)cc1Nc1nc(C(=O)NCCCCCc2cccc3c2CN(C2CCC(=O)N(C)C2=O)C3=O)nc2[nH]c3cc(-c4c(C)noc4C)c(OC)cc3c12 (stereo not given)
IC50 (MOLM-13): 83.4 nM
Activity [18]: inactive
IC50 (RS4-11): 35.1 nM
Activity [19]: inactive
Activity [20]: inactive

CCn1nc(C2CC2)cc1Nc1nc(C(=O)NCCCNc2cccc3c2C(=O)N(C2CCC(=O)NC2=O)C3=O)nc2[nH]c3cc(-c4c(C)noc4C)c(OC)cc3c12 (stereo not given)
IC50 (MOLM-13): 9.5 nM
IC50 (RS4-11): 2.4 nM

CCn1nc(C2CC2)cc1Nc1nc(C(=O)NCCOCCCc2cccc3c2CN(C2CCC(=O)NC2=O)C3=O)nc2[nH]c3cc(-c4c(C)noc4C)c(OC)cc3c12 (stereo not given)
IC50 (MOLM-13): 5.4 nM
IC50 (RS4-11): 0.9 nM

CCn1nc(C2CC2)cc1Nc1nc(C(=O)NCCOCCCc2cccc3c2C(=O)N(C2CCC(=O)NC2=O)C3=O)nc2[nH]c3cc(-c4c(C)noc4C)c(OC)cc3c12 (stereo not given)
IC50 (MOLM-13): 5.9 nM
IC50 (RS4-11): 0.42 nM

CCn1nc(C2CC2)cc1Nc1nc(C(=O)NCCCCNC(=O)COc2cccc3c2C(=O)N(C2CCC(=O)NC2=O)C3=O)nc2[nH]c3cc(-c4c(C)noc4C)c(OC)cc3c12 (stereo not given)
IC50 (MOLM-13): 45.5 nM
Activity [21]: Active
Activity [22]: Active
Activity [23]: Active
IC50 (RS4-11): 4.3 nM

CCn1nc(C2CC2)cc1Nc1nc(C(=O)NCCCCCCc2cccc3c2CN(C2CCC(=O)NC2=O)C3=O)nc2[nH]c3cc(-c4c(C)noc4C)c(OC)cc3c12 (stereo not given)
Activity [1]: Dose-dependent effect
IC50 (MOLM-13): 1 nM
IC50 (RS4-11): 0.037 nM
Activity [2]: Dose-dependent effect
Activity [3]: Dose-dependent effect

CCn1nc(C2CC2)cc1Nc1nc(C(=O)NCCCCNc2cccc3c2C(=O)N(C2CCC(=O)NC2=O)C3=O)nc2[nH]c3cc(-c4c(C)noc4C)c(OC)cc3c12 (stereo not given)
IC50 (MOLM-13): 5 nM
IC50 (RS4-11): 0.45 nM
